For series [1], the target named is 5-hydroxytryptamine receptor 2A (Homo sapiens, UniProt P28223). In words: Displacement of [3H]-ketanserin from human 5-HT2A receptor expressed in HEK293 cells incubated for 1 hr. Format: cell-based. Summed up: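 Membranes from HEK293 cells stably expressing human 5-HT2A receptor, with [3H]-ketanserin (66.9 Ci/mmol). Incubation 1 h at 37 °C, then rapid filtration and counting. Triplicates at 7–8 concentrations (10^-11 to 10^-4 M). Ki by Cheng–Prusoff; means of at least three experiments.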
Background: In a radioligand displacement assay an active substance lowers the binding of a labelled ligand.

A further series has as its target D(2) dopamine receptor (Homo sapiens, UniProt P14416). The series is described as follows: Displacement of [3H]-Raclopride from human dopamine D2L receptor expressed in HEK293 cells incubated for 1 hr. Format: cell-based. An outline of the steps:
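Membranes from HEK293 cells stably expressing human D2L receptor, with [3H]-raclopride (74.4 Ci/mmol). Buffer: Tris-HCl, EDTA, MgCl2, 120 mM NaCl, 5 mM KCl, 1.5 mM CaCl2, ascorbate. Incubation 1 h at 37 °C, then filtration. Non-specific binding defined with (+)butaclamol. Triplicates at 7–8 concentrations (10^-11 to 10^-4 M). Ki by Cheng–Prusoff.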

Series [2] deals with T1, 5-hydroxytryptamine receptor 1A (Homo sapiens, UniProt P08908).
T1 sequence (P08908 whole entry): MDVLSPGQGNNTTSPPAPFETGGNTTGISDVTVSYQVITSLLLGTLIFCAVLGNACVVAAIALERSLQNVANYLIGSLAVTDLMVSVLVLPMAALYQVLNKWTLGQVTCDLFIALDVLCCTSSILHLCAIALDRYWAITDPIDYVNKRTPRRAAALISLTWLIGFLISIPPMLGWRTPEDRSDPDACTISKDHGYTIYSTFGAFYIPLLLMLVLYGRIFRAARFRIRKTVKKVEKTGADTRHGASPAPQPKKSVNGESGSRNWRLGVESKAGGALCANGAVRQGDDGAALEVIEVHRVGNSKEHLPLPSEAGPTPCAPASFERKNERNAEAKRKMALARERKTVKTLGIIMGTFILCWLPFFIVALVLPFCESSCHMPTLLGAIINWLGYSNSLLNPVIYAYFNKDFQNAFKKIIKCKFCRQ
In words: Displacement of [3H]-8-OH-DPAT from human 5-HT1A receptor expressed in HEK293 cells incubated for 1 hr. Type of series: cell-based. Summed up:
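Membranes from HEK293 cells stably expressing human 5-HT1A receptor, with [3H]-8-OH-DPAT (187 Ci/mmol). Buffer: 50 mM Tris-HCl, 0.1 mM EDTA, 4 mM MgCl2, pargyline, 0.1% ascorbate. Incubation 1 h at room temperature, then filtration. Non-specific binding defined with 5-HT. Triplicates at 7–8 concentrations. Ki by Cheng–Prusoff.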

Series [3] concerns the target 5-hydroxytryptamine receptor 7 (Homo sapiens, UniProt P34969). The series is described as follows: Displacement of [3H]-5-CT from human 5-HT7B receptor expressed in HEK293 cells incubated for 1 hr. Type of series: cell-based. An outline of the steps:
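Membranes from HEK293 cells stably expressing human 5-HT7b receptor, with [3H]-5-CT (39.2 Ci/mmol). Buffer: 50 mM Tris-HCl, 4 mM MgCl2, pargyline, 0.1% ascorbate. Incubation 1 h at 37 °C, then rapid filtration and counting of filter radioactivity. Non-specific binding defined with 5-HT. Triplicates at 7–8 concentrations (10^-11 to 10^-4 M). Ki by Cheng–Prusoff.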

Series [4] concerns Mus musculus. In words: Toxicity in Swiss albino mouse assessed as effect on spontaneous locomotor activity at 1.25 mg/kg, ip dosed 30 mins before test measured after 2 to 6 mins. Format: organism-based. As to conditions: in vivo. An outline of the steps: (§1)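 Swiss albino mice given reference drug ip 30 min before testing (citalopram in water; SB-269970 suspended in 1% aqueous Tween 80). Ambulation counted from 2 to 6 min in individual cages by activity monitor.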

In series [5] the test system is Mus musculus. The series is described as follows: Antidepressant-like activity in Swiss albino mouse assessed as reduction in immobility time at 1.25 mg/kg, ip dosed 30 mins before test measured after 6 mins by forced swim test. Format: functional, organism-based. An outline of the steps: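 Male Swiss albino mice (22–26 g), 7–12/group, used once; drug in distilled water, given ip 30 min before test. Observer blind to treatment. Mice swam 6 min in a glass cylinder (25 cm high, 10 cm diameter) holding 10 cm of water at 23–25 °C. Immobility (floating, only small head-keeping movements) was timed over the last 4 min. One-way ANOVA, then Bonferroni vs vehicle.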

Series [6] deals with Mus musculus. The series is described as follows: Toxicity in Swiss albino mouse assessed as effect on spontaneous locomotor activity at 10 mg/kg, ip dosed 30 mins before test measured after 2 to 6 mins. The note with it: in vivo. Type of series: organism-based. An outline of the steps: as §1
Series [7] has as its system Mus musculus. The series is described as follows: Antidepressant-like activity in Swiss albino mouse assessed as reduction in immobility time at 10 mg/kg, ip dosed 30 mins before test measured after 6 mins by forced swim test. Format: functional, organism-based. Summed up:
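Male Swiss albino mice (22–26 g), 7–12/group, used once; drug suspended in 1% aqueous Tween 80 just before use, given ip 30 min before test. Blind observer. 6-min swim in a glass cylinder (25 × 10 cm) with 10 cm of water at 23–25 °C. Immobility timed over the final 4 min. Data as mean ± SEM; one-way ANOVA, then Bonferroni vs vehicle.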

Series [8] can be described thus: Half life in mouse liver microsomes at 20 uM at pH 7.4 incubated for 15 mins by UPLC/MS analysis in presence of NADPH. Type of series: ADME. An outline of the steps:
(§2)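 Compound (20 µM) incubated with mouse liver microsomes (0.2 mg/ml) in 100 mM potassium phosphate, pH 7.4, 37 °C. Reaction started with NADPH-regenerating system; blank without NADPH run in parallel. Sampling at 5, 15, 30 and 60 min (some to 120 min), in duplicate. Levallorphan internal standard; UPLC/MS quantitation. t1/2 from ln % remaining vs time.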
Background: Liver microsomes are vesicles of endoplasmic reticulum, rich in cytochrome P450 enzymes.

Series [9] can be described thus: Drug metabolism in mouse liver microsomes assessed as retention time of N-dealkylated metabolite at 20 uM at pH 7.4 incubated for 15 mins by UPLC/MS analysis in presence of NADPH. Format: ADME. The note with it: pH 7.4, 0.25 h. An outline of the steps: as §2
The nature of series [10]: Intrinsic clearance in mouse liver microsomes at 20 uM at pH 7.4 incubated for 15 mins by UPLC/MS analysis in presence of NADPH. Format: ADME. The note with it: read-out: CLH.
A short description of series [11]: Metabolic stability in mouse liver microsomes assessed as retention time of compound at 20 uM at pH 7.4 incubated for 15 mins by UPLC/MS analysis in presence of NADPH. Type of series: ADME. As to conditions: pH 7.4, 0.25 h. Summed up:
as §2

Series [12] is described as follows: Drug metabolism in mouse liver microsomes assessed as retention time of hydroxylated metabolite at 20 uM at pH 7.4 incubated for 15 mins by UPLC/MS analysis in presence of NADPH. As to conditions: pH 7.4, 0.25 h. Format: ADME. Summed up: as §2

Structures are written as SMILES. Calls of active or inactive are those of the source. No cut-off for these calls is given here. Some results are limits rather than exact numbers.

Chain of 5-hydroxytryptamine receptor 7 (P34969 whole entry): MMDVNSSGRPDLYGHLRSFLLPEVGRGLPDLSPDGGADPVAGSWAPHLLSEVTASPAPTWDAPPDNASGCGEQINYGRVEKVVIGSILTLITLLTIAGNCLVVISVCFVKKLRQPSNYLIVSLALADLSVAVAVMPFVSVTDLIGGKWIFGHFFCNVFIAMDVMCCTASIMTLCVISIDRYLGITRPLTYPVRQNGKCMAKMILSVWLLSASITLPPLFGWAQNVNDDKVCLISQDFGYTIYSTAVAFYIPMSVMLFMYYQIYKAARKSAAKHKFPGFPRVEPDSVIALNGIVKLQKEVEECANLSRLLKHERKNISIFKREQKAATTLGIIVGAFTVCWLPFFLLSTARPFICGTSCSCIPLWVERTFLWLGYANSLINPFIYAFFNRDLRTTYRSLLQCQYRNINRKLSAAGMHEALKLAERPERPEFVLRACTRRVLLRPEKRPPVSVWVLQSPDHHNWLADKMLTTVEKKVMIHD
Chain of 5-hydroxytryptamine receptor 2A (P28223 whole entry): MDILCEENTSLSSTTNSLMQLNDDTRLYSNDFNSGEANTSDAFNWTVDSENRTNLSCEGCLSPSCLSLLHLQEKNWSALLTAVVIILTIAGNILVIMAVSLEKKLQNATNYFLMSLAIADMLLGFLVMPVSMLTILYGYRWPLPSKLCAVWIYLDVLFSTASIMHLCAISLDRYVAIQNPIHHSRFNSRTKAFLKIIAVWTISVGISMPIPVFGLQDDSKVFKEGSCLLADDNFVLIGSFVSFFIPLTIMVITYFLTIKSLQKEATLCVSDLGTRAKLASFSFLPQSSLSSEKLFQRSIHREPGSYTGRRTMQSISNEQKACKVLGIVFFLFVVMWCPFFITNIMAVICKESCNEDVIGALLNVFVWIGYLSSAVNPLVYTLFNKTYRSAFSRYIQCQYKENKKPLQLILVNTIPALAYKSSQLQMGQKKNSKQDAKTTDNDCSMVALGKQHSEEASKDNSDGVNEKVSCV
Chain of D(2) dopamine receptor (P14416 whole entry): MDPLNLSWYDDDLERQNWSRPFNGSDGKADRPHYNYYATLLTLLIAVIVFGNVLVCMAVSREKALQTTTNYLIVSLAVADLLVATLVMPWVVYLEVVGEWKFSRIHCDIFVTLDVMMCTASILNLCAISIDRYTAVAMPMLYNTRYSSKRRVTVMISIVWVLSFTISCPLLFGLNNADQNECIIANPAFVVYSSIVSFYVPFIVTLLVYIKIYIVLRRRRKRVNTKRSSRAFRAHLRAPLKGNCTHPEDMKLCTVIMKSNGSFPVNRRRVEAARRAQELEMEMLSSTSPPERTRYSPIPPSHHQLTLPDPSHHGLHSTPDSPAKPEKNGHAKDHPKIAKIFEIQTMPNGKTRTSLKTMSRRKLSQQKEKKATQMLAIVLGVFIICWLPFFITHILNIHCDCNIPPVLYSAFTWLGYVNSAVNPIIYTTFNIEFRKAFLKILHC

Usually Ki stands for the equilibrium dissociation constant of an inhibitor or competing ligand from its target. Higher therefore signals weaker binding. On to `O=S(=O)(c1ccc(F)cc1)N(CC1CC1)C1CCN(CCOc2ccccc2-c2ccccc2)CC1`, for which the Ki was found to be 70 nM in series [1], 37 nM on D(2) dopamine receptor, 342 nM in [2] and 18 nM in series [3].
For `CN(C)CCCC1(c2ccc(F)cc2)OCc2cc(C#N)ccc21` (stereo not drawn) [CITALOPRAM], the Activity entry in the series with Mus musculus [4] is “Non-toxic”. In addition, in the series with Mus musculus [5], the result was Active.
For the compound `CN(C1CCN(CCOc2ccccc2-c2ccccc2)CC1)S(=O)(=O)c1ccc(F)cc1`, the Ki came to 69 nM in series [1], 54 nM at D(2) dopamine receptor, 30 nM in [2] and 5 nM in [3].
Turning to `CC1CCN(CC[C@H]2CCCN2S(=O)(=O)c2cccc(O)c2)CC1`, in the series on Mus musculus [6], the Activity result was “Non-toxic”. Also, the outcome in the series on Mus musculus [7] was Active.
In the case of `CN(C1CCN(CCOc2ccccc2C(C)(C)C)CC1)S(=O)(=O)c1ccccc1`, the Ki in series [1] was found to be 1250 nM; at D(2) dopamine receptor, 360 nM; in series [2], 2350 nM; in series [3] it was 70 nM.
On the same counts, the results for `CC(C)c1ccccc1OCCN1CCC(N(CC2CC2)S(=O)(=O)c2ccc(F)cc2)CC1` are 413 nM, 20 nM, 249 nM and 28 nM.
Broadly, the half-life is how long it takes for the measured level to halve. Regarding `Cn1cc(S(=O)(=O)NC2CCN(CCOc3ccccc3-c3ccccc3)CC2)cn1`, the half-life at 20 µM in [8] is under 20 min. For the same compound, the Retention_time was 3.85 min in series [9] and 4.45 min in series [11]. In addition, the microsomal CLint at 20 µM in [10] was over 200 µL/min/mg.
Consider `CC(C)c1ccccc1OCCN1CCC(N(CC2CC2)S(=O)(=O)c2cccc(F)c2)CC1`, for which the Ki in series [1] was 429 nM; on D(2) dopamine receptor, 15 nM; in series [2] it was 158 nM; in [3], 56 nM.
On to `CC(C)c1ccccc1OCCN1CCC(N(CC2CC2)S(=O)(=O)c2cnn(C)c2)CC1`, for which the Ki in series [1] came to 378 nM; at D(2) dopamine receptor, 18 nM; in series [2], 214 nM; in series [3] it was 56 nM.
On the same counts, the results for `CN(C1CCN(CCOc2ccccc2-c2ccccc2)CC1)S(=O)(=O)c1ccccc1` are 42 nM, 52 nM, 62 nM and 100 nM.
Consider `CC(C)c1ccccc1OCCN1CCC(N(C)S(=O)(=O)c2cnn(C)c2)CC1`, for which the inhibition constant (Ki) in series [1] was determined as 121 nM; at D(2) dopamine receptor, 46 nM; in series [2], 346 nM; in series [3], 10 nM.
On the same counts, the results for `CC(C)c1ccccc1OCCN1CCC(N(C)S(=O)(=O)c2cccc(F)c2)CC1` are 230 nM, 45 nM, 190 nM and 18 nM.
`CN(C1CCN(CCOc2ccccc2C(C)(C)C)CC1)S(=O)(=O)c1ccc(F)cc1`: the Ki in [1] worked out at 1070 nM; at D(2) dopamine receptor it was 324 nM; in [2] it was 9050 nM; in series [3] it was 58 nM.
Regarding `CC(C)c1ccccc1OCCN1CCC(N(C)S(=O)(=O)c2ccccc2)CC1`, the Ki is 264 nM in series [1], 60 nM on D(2) dopamine receptor, 140 nM in series [2] and 9 nM in series [3].
On the same counts, the results for `CN(C1CCN(CCOc2ccccc2C(C)(C)C)CC1)S(=O)(=O)c1cccc(F)c1` are 1930 nM, 290 nM, 4510 nM and 68 nM.
On the same counts, the results for `CC(C)(C)c1ccccc1OCCN1CCC(N(CC2CC2)S(=O)(=O)c2ccc(F)cc2)CC1` are 1330 nM, 160 nM, 14000 nM and 53 nM.
Take `Cn1cc(S(=O)(=O)NC2CCN(CCOc3ccccc3C(C)(C)C)CC2)cn1`: in [8], the half-life at 20 µM is under 20 min. Besides, the microsomal CLint at 20 µM in series [10] was over 200 µL/min/mg. For the same compound, the Retention_time in series [12] amounted to 3.62 min; in series [11], 4.72 min.
On to `CC(C)c1ccccc1OCCN1CCC(N(C)S(=O)(=O)c2ccc(F)cc2)CC1`, for which the Ki in [1] worked out at 382 nM; on D(2) dopamine receptor it was 50 nM; in [2], 180 nM; in series [3], 13 nM.

Source of the values: ChEMBL document CHEMBL3745654, “N-Alkylated arylsulfonamides of (aryloxy)ethyl piperidines: 5-HT(7) receptor selectivity versus multireceptor profile” (Bioorg Med Chem, 2016).
